Measurements from the EternaBench riboswitch data.

System: MS2 coat protein
Experiment: apparent Kd, MS2 coat protein; higher = weaker binding; RNA-MaP array; FMN 200 µM where present
Summary of the method: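 Binding was read on Illumina sequencing-chip clusters where stalled E. coli RNA polymerase had transcribed each design. A titration of SNAP-549-labelled MS2 coat protein began at 0.7 or 1.5 nM and doubled to 3 µM, once without ligand and once with constant ligand, in 100 mM Tris-HCl pH 7.5, 80 mM KCl, 4 mM MgCl2, BSA, DTT, yeast tRNA and Tween-20. The apparent Kd is the median of filtered per-cluster binding-curve fits, based on green signal normalised to red-channel RNA signal and control-cluster median Fmax.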

[1] = designed as: OFF switch for flavin mononucleotide, no ligand
[2] = ligand present: flavin mononucleotide, designed as: OFF switch for flavin mononucleotide
[3] = designed as: ON switch for flavin mononucleotide, no ligand
[4] = ligand present: flavin mononucleotide, designed as: ON switch for flavin mononucleotide

Row | Sequence | apparent Kd [1] [nM] | apparent Kd [2] [nM] | apparent Kd [3] [nM] | apparent Kd [4] [nM]
1 | GCUCUGUCAGGAUAUCAGGCUGACGGAACUUGGCUGUUAGAUGAGAAGGGACAUGAGGAUCACCCAUGUAAAAU | 33.8 | 34.8 |  | 
2 | AUUACCACGGUAAGGAUAUUGUACGCAGCAUGCGUUAAGAAGGUACAUGAGGAUCACCCAUGUCUUCCGGUAGC | 20.5 | 21.2 |  | 
3 | AACGAGCAGUAGAAGGCAUGUCUACGGACAUGAGGAUCACCCAUGUUGUGACUCCGAAAGGAGCGUGAGGAUAUACUGCUCAAA |  |  | 91.9 | 14.3
4 | AAUCCACAUGAGGAUCACCCAUGUCAGGAUAUUGUUACUAGAGCGCACCUGUGUUCUACGAGAAGGGACUAAAC | 12 | 12.2 |  | 
5 | AUAAAUGAGGAGGAUAUCGAAUCGGAAACGAUUCGAGAAGGCCUAACAUGAGGAUCACCCAUGUUCCUUAAAUA | 28.8 | 42.2 |  | 
6 | UGGUCGGAGACAGGAUAUGUGACUGCAUAGUGCACAGAAGGGUCUACAUGAGGAUCACCCAUGUCACCGACCACCAAACAACAA |  |  | 626 | 55.2
7 | CUCCAUUCUGGAGGAUAUCAUAGUCGUUGACUAUGAGAAGGUUAGCUAUCUUACAUGAGGAUCACCCAUGUGAUCUACAUGGAG |  |  | 40.5 | 10.8
8 | GUUCCACAUGAGGAUCACCCAUGUGAGGAUAUGGAUUCGCUGGCCGUAGCCAGUGGAUCCAGAAGGCGCAUGAU | 39.9 | 153 |  | 
9 | GUCAGCUCGUGAGGAUAUACAUGUGCUGGAUACAGCACUAAUUAAAUCACAUGAGGAUCACCCAUGUAGAAGGCACGAGCUGAU | 16.7 | 24.8 |  | 
10 | ACCCAGUUUUGCACUACAUGAGGAUCACCCAUGUGAGCGAGCAGAAGGACGAUGGGUGGAAAAUCGUAGGAUAUGCACUGGGCU |  |  | 44.8 | 12.3
11 | GUGAAACAUGAGGAUCACCCAUGUGAGGAUAUGUUUUAGUAAUGAUGAAAGUAAAUCUACAGAAGGCACAAUGG | 75.8 | 117 |  | 
12 | ACCAAUGGAGGAUAUACAUGAGGAUCACCCAUGUUUAUCCUACAUAGGUGAAAAAUAUGUAGAAGGCCAUUGGA | 17 | 20.5 |  | 
13 | UUGAGGUCAGGAUAUGCAUGGCGGGACUUGCGUCGUGGCGUGGAGAAGGGACAUGAGGAUCACCCAUGUGGAGC | 55.6 | 62 |  | 
14 | UCGGUGCGAGGAUAUACGUUUGCGCGUUUUCGUUUGCGCGUACAUGAGGAUCACCCAUGUAGAAGGCGCGCGGC | 12.4 | 13.7 |  | 
15 | GACUUGUUAGGAUAUCUUACUUUUGCAUCAUAGUAACCAUUGGAGAAGGGACAUGAGGAUCACCCAUGUUUGGA | 32.9 | 28.9 |  | 
16 | AUCAGCUCGUCAGGAUAUACGUCACUGCGUCAGCAGUGCGGUAAGAUCACAUGAGGAUCACCCAUGUAGAAGGGACGAGCUGAU | 6.4 | 20.1 |  | 
17 | CCGGAAAUGAAGGAUAUAGGAGUCGAUAGACUCCUAGAAGGUCAUACAUGAGGAUCACCCAUGUGUCCUACCGG | 15.8 | 34.9 |  | 
18 | GCUUGUGAAGGAUAUACUGGCGGCGUGCGCUCGGCGCGCGCACAUGAGGAUCACCCAUGUAGAAGGUCAGGCGU | 13.8 | 12.5 |  | 
19 | UUCCUGUCAGGAUAUGACUAGAUGCACGAAAGUGUGUUUAGUUAGAAGGGACAUGAGGAUCACCCAUGUAGUCC | 23.5 | 39 |  | 

Row | Sequence | apparent Kd [1] [nM] | apparent Kd [2] [nM] | apparent Kd [3] [nM] | apparent Kd [4] [nM]
20 | ACCUCACAUGAGGAUCACCCAUGUCAGGAUAUACAAACCGUGUAAAGACACGGUCGUAGUAGAAGGGACUAUGG | 68 | 18.7 |  | 
21 | CCAUGCGGAUGAGGAUAUUCAUCCAUGAGGAUAGAAGAAGGCGUACAUGAGGAUCACCCAUGUAUACACAUGAGGAUCCCUUAC | 462 | 420 |  | 
22 | ACCGAGACAGAAGGAUAUACAUUGGUUACGCUGUUCGCGUCCUCGACCACAUGAGGAUCACCCAUGUAGAAGGUUUGUAGCGCG | 16.5 | 42.7 |  | 
23 | AUUAAUUAAUUAAUACAUGAGGAUCACCCAUGUAAUAAGAUCAAGGAUAUCAGCUCGUUUAGAGCUGAGAAGGUGAUCACAUGU |  |  | 617 | 214
24 | AUACUUAAUGAAGGAUAUCUUAGCAUAAACCUGAGAGAAGGUCAUUAUUACAUGAGGAUCACCCAUGUUGUAGUUAAUGGGUAA | 199 | 254 |  | 
25 | GCUGUCGCGUGAGGAUAUGGUCAGCUUUGCUGACCAGAAGGCAUGUCAAUAGACAUGAGGAUCACCCAUGUGGUUAGGGCGGCU |  |  | 1070 | 136
26 | UAUUAGCUAGGAUAUACAUGAGGAUCACCCAUGUCACGGGUCCACUCAUCCUAUGCGUGUAGAAGGAGCGACCC | 22.9 | 26.6 |  | 
27 | GGAUAGGACAGAGGAUAUACGUGCUAGCGAUACUAGCAAAAUUUCCUCACAUGAGGAUCACCCAUGUAGAAGGCUGUCCUAUCG | 15.7 | 427 |  | 
28 | GUGCGGUCAGGAUAUGCAUGGCGGGACUUGCGUCGUGGCGUGGAGAAGGGACAUGAGGAUCACCCAUGUGGAGG | 107 | 84.9 |  | 
29 | UCAUAACAUGAGGAUCACCCAUGUGAGGAUAUGAUACUAUGUACUUCGGUACAUAGUAUCAGAAGGCACAUACU | 85 | 316 |  | 
30 | GGGUGCAUCGGAGGAUAUCAUGUAAAUACAUGAGGAUCACCCAUGUCGAUGGAGACAUCGGAGAUUGAGAAGGCCGAUGUACCG |  |  | 172 | 8.99
31 | AAGAAGUGAGGAUAUGCUGCUCGUCACUUGCGUGAUGAGUAGCAGAAGGCACAUGAGGAUCACCCAUGUGAAAA | 26 | 43.3 |  | 
32 | GGAUAUAACGUAGGAUAUCUGAGAAAUAGAUGAAGAGAAGGACGACAUGAGGAUCACCCAUGUGAUCUAUCAAUAUUAUACAUG | 452 | 749 |  | 
33 | UCAUUGUAAGGAUAUAAAAGCUCGCGGAAUUGCACGGGUUGUUAGAAGGUACAUGAGGAUCACCCAUGUUCCUA | 17.1 | 22.1 |  | 
34 | GGAGCACAUAUUAACAUGAGGAUCACCCAUGUCAAAAGACAUGAGGAUAUGGAUCCGAAAAGGAUCUAGAAGGCAUGGUGCUCC |  |  | 690 | 22.1
35 | GGGCACAUCGGAGGAUAUCAUGUAAAUACAUGAGGAUCACCCAUGUCGAUGGAGACAUCGGAGAUUGAGAAGGCCGAUGUACCG |  |  | 191 | 9.02
36 | AUCAGUACGUGAGGAUAUGCGUUACUGCGAAAGCAGUACGGUAAGAUCACAUGAGGAUCACCCAUGUAGAAGGCACGAACUGAU | 18.9 | 37.5 |  | 
37 | CCCUCAACAUGAGGAUCACCCAUGUAGGAUAUCGCUAUUGUAAUCAUGAAACAUGAUUACAAUAGCGAGAAGGACAUAUGUUUU | 25.9 | 127 |  | 
38 | AAAACAUGAGGAUCACCCAUGUAAAGAUCACUUAAUAGUUGUGAGGAUAUACGAUUUUAAAGCUAGUAGAAGGCACUGGGUACA |  |  | 28.1 | 36.1

Row | Sequence | apparent Kd [1] [nM] | apparent Kd [2] [nM] | apparent Kd [3] [nM] | apparent Kd [4] [nM]
39 | CCUCAGUAAGGAUAUCAGCUUAGUAGGUUGGUAAUGAGAGCUGAGAAGGUACAUGAGGAUCACCCAUGUUAGUU | 26.1 | 80.8 |  | 
40 | GGAUAGGACAGAGGAUAUACGUGCUAGAGAUACUAGCAAAAUUUCCUCACAUGAGGAUCACCCAUGUAGAAGGAUGUCCUAUCG | 5.3 | 7.61 |  | 
41 | CGUCGAUACCAGAAGGACAUGAGGAUCACCCAUGUAGGAUAUGGGUGACCGGGAUAGUGGACACAGCGCCCGGGCACAUGCGAC |  |  | 13.6 | 8.19
42 | CAUAUCGUACGAGGAUAUAUGAGUCCUACAUGAGGAUCACCCAUGUAGGUGAUCUAACGAGAUUAGUAGAAGGCGUACGAUAUG |  |  | 14.1 | 7.85
43 | UAGAUACAUGAGGAUCACCCAUGUGAGGAUAUCGUUUGUACUAAUCUUUUAGUAUUUUCGAGAAGGCACAUAUA | 73.9 | 183 |  | 
44 | UGCGGAUAUCGAGGAUAUGCGACGGGUUCUCACAUGAGGAUCACCCAUGUCCGCGGGCCUCAAAAGCAGAAGGCGAGUUCGGUU |  |  | 376 | 10.6
45 | GAAGGGCCUCGAGGAUAUCGCUGCGGUCGUUUGACAUGAGGAUCACCCAUGUGAGAAGGCGAGGCUACUAACCAUGCCCGUUAU | 31.3 | 148 |  | 
46 | AAUAUAGAGCUGGAAUAAAACACAACAUGAGGAUCACCCAUGUAGGAUAUCAGCACGAUAAGUGCUGAGAAGGACAUCCAGCUC | 14.7 | 14.2 |  | 
47 | AGAAAACAUGAGGAUCACCCAUGUAAGGAUAUGCUAAGGGUGGCUUCGGCCACCCAAUGCAGAAGGUACAAAUA | 49.6 | 59.7 |  | 
48 | CCGUUGAUAGGACAGGAUAUGACUGUCGUCACAUGAGGAUCACCCAUGUCCCGGCAAUGCCACCGUUAGAAGGGUCCCGUCUCGG |  |  | 18.8 | 19.2
49 | GCGUUGAACGAGAAGGCCAAUACAUGAGGAUCACCCAUGUAGUGAAGUAUUGGAGGAUAUCGAUCGGCGUCUCAUGAGCAACGC | 7.49 | 19.6 |  | 
50 | AUUUUGUCAGGAUAUGAGUAGUAGGACGAAAGUGUUAUUAUUUAGAAGGGACAUGAGGAUCACCCAUGUUUUCC | 12.7 | 16.7 |  | 
51 | GUUUUCGCAUGAGGAUAUGCUCGCAUUUCUAGAGCAGAAGGUAUGUCUAUAGACAUGAGGAUCACCCAUGUAUUUAACUUUGAA |  |  | 186 | 34.4
52 | AAAGUGCAAGGAUAUAUAUGAAAAGUUACGAAAGUAACAAAACAUGAGGAUCACCCAUGUAGAAGGUGCACAAA | 27.8 | 24.4 |  | 
53 | AACAGUAGAGGAUAUACAUGAGGAUCACCCAUGUGAUAAUUACGUGGCGUACCACGAAGUAGAAGGCUACUGGA | 65.6 | 316 |  | 
54 | AUAAUGUAAGGAUAUAUGAAUCACGGUGAUACACCGUGAAGAUAGAAGGUACAUGAGGAUCACCCAUGUAGGGC | 50.5 | 220 |  | 
55 | UUACUAUAACAGAAGGCUAGAUAAUAUAUAAAUGGAGGAUAUGUUACAUGAGGAUCACCCAUGUUUCACCCACAUGAGGAUCAC | 16.4 | 52.2 |  | 
56 | GGACGUCACAUUAACAUGAGGAUCACCCAUGUCAAAAGACAUGAGGAUAUGGAUAAUAAUAUAAACCAGAAGGCAUGGACGUCC |  |  | 526 | 29.2
